Results reported in ChEMBL document CHEMBL1126799, “Synthesis of antimicrobial agents. 5. In vivo metabolism of 7-(4-hydroxypiperazin-1-yl)quinolones” (1993).
≈ marks a conversion by molar mass, not a printed value.

Assays:
[1] = test system: Bacillus subtilis; test: Tested in vitro against Bacillus subtilis ATCC 6633 by agar dilution method; format: functional
Method in brief: (§1)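 MIC by 2-fold agar dilution on Mueller–Hinton agar (footnote says sensitivity test agar).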

[2] = test system: Escherichia coli; test: Tested in vitro against Escherichia coli NIHJ JC-2 by agar dilution method; format: functional; method in brief: as §1
[3] = test system: Klebsiella pneumoniae; test: Tested in vitro against Klebsiella pneumoniae PCI-602 by agar dilution method; format: functional; method in brief: as §1
[4] = test system: Pseudomonas aeruginosa; test: Tested in vivo against Pseudomonas aeruginosa E-2 in mice after peroral dose of drug with 0.5% sodium carboxy methyl cellulose; format: functional; settings: po
Method in brief: (§2)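 Mice infected, then given compound orally 1 h post-infection as a suspension in 0.5% sodium CMC. ED50 calculated from cumulative mortality on day 7 post-infection by shortened Weil method.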

[5] = test system: Pseudomonas aeruginosa; test: Tested in vitro against Pseudomonas aeruginosa IFO3445 by agar dilution method; format: functional; method in brief: as §1
[6] = test system: Proteus vulgaris; test: Tested in vitro against Proteus vulgaris OX-19 by agar dilution method; format: functional; method in brief: as §1
[7] = test system: Salmonella typhimurium; test: Tested in vitro against Salmonella Typhimurium IID971 by agar dilution method; format: functional, Salmonella enterica subsp. enterica serovar Typhimurium; settings: Salmonella enterica; method in brief: as §1
[8] = test system: Staphylococcus aureus; test: Tested in vivo against Staphylococcus aureus IID803 in mice after peroral dose of drug with 0.5% sodium carboxy methyl cellulose; format: functional; settings: po; method in brief: as §2
[9] = test system: Staphylococcus aureus; test: Tested in vitro against Staphylococcus aureus FDA209P JC-1 by agar dilution method; format: functional; method in brief: as §1
[10] = test system: Staphylococcus aureus; test: Tested in vitro against Staphylococcus aureus IID803 by agar dilution method; format: functional; method in brief: as §1
[11] = test system: Staphylococcus epidermidis; test: Tested in vitro against Staphylococcus epidermidis IAM12896 by agar dilution method; format: functional; method in brief: as §1
[12] = test system: Serratia marcescens; test: Tested in vitro against Serratia marcescens IAM1184 by agar dilution method; format: functional; method in brief: as §1
[13] = test system: Pseudomonas aeruginosa; test: Tested in vitro against Pseudomonas aeruginosa E-2 by agar dilution method; format: functional; method in brief: as §1

SMILES | MIC [1] [µg/mL] | MIC [2] [µg/mL] | MIC [3] [µg/mL] | ED50 [4] [mg/kg] | MIC [5] [µg/mL] | MIC [6] [µg/mL] | MIC [7] [µg/mL] | ED50 [8] [mg/kg] | MIC [9] [µg/mL] | MIC [10] [µg/mL] | MIC [11] [µg/mL] | MIC [12] [µg/mL] | MIC [13] [µg/mL]
CC1CN(c2c(F)cc3c(=O)c(C(=O)O)cn(C4CC4)c3c2F)CC(C)N1 (stereo unspecified) | 0.1 (≈ 0.265 µM) | 0.1 (≈ 0.265 µM) | 0.025 (≈ 0.0662 µM) | 11.7 | 3.13 (≈ 8.29 µM) | 0.1 (≈ 0.265 µM) | 0.1 (≈ 0.265 µM) | 2.21 | 0.39 (≈ 1.03 µM) | 0.39 (≈ 1.03 µM) | 0.78 (≈ 2.07 µM) | 0.78 (≈ 2.07 µM) | 3.13 (≈ 8.29 µM)
O=C(O)c1cn(C2CC2)c2c(F)c(N3CCNCC3)c(F)cc2c1=O | 0.1 (≈ 0.286 µM) | 0.05 (≈ 0.143 µM) | 0.025 (≈ 0.0716 µM) | 6.7 | 0.78 (≈ 2.23 µM) | 0.05 (≈ 0.143 µM) | 0.025 (≈ 0.0716 µM) | 5.82 | 0.2 (≈ 0.573 µM) | 0.39 (≈ 1.12 µM) | 0.78 (≈ 2.23 µM) | 0.39 (≈ 1.12 µM) | 0.78 (≈ 2.23 µM)
CC1CN(c2c(F)cc3c(=O)c(C(=O)O)cn(C4CC4)c3c2F)CCN1 (stereo unspecified) | 0.05 (≈ 0.138 µM) | 0.05 (≈ 0.138 µM) | 0.0125 (≈ 0.0344 µM) | 8.84 | 1.56 (≈ 4.29 µM) | 0.05 (≈ 0.138 µM) | 0.025 (≈ 0.0688 µM) | 2.21 | 0.39 (≈ 1.07 µM) | 0.2 (≈ 0.55 µM) | 0.78 (≈ 2.15 µM) | 0.39 (≈ 1.07 µM) | 1.56 (≈ 4.29 µM)
CC1CN(c2c(F)cc3c(=O)c(C(=O)O)cn(C4CC4)c3c2F)CC(C)N1O (stereo unspecified) | 0.05 (≈ 0.127 µM) | 0.78 (≈ 1.98 µM) | 0.1 (≈ 0.254 µM) | 35.4 | 12.5 (≈ 31.8 µM) | 0.39 (≈ 0.991 µM) | 0.78 (≈ 1.98 µM) | 1.67 | 0.2 (≈ 0.508 µM) | 0.2 (≈ 0.508 µM) | 0.39 (≈ 0.991 µM) | 6.25 (≈ 15.9 µM) | 12.5 (≈ 31.8 µM)
CC1CN(c2c(F)cc3c(=O)c(C(=O)O)cn(C4CC4)c3c2F)CCN1O (stereo unspecified) | 0.025 (≈ 0.0659 µM) | 0.1 (≈ 0.264 µM) | 0.025 (≈ 0.0659 µM) | 22.9 | 3.13 (≈ 8.25 µM) | 0.1 (≈ 0.264 µM) | 0.05 (≈ 0.132 µM) | 1.67 | 0.39 (≈ 1.03 µM) | 0.2 (≈ 0.527 µM) | 0.78 (≈ 2.06 µM) | 0.78 (≈ 2.06 µM) | 3.13 (≈ 8.25 µM)
O=C(O)c1cn(C2CC2)c2c(F)c(N3CCN(O)CC3)c(F)cc2c1=O | 0.05 (≈ 0.137 µM) | 0.1 (≈ 0.274 µM) | 0.025 (≈ 0.0684 µM) | 4.81 | 1.56 (≈ 4.27 µM) | 0.05 (≈ 0.137 µM) | 0.025 (≈ 0.0684 µM) | 3.34 | 0.39 (≈ 1.07 µM) | 0.39 (≈ 1.07 µM) | 0.78 (≈ 2.14 µM) | 0.78 (≈ 2.14 µM) | 1.56 (≈ 4.27 µM)
O=C(O)c1cn(C2CC2)c2cc(N3CCNCC3)c(F)cc2c1=O [CIPROFLOXACIN] | 0.1 (≈ 0.302 µM) |  | 0.025 (≈ 0.0754 µM) | 30.8 | 0.78 (≈ 2.35 µM) | 0.05 (≈ 0.151 µM) | 0.025 (≈ 0.0754 µM) | 35.4 | 0.39 (≈ 1.18 µM) | 0.78 (≈ 2.35 µM) | 1.56 (≈ 4.71 µM) | 0.39 (≈ 1.18 µM) | 0.78 (≈ 2.35 µM)
CCn1cc(C(=O)O)c(=O)c2cc(F)c(N3CCNCC3)cc21 [NORFLOXACIN] | 0.39 (≈ 1.22 µM) | 0.39 (≈ 1.22 µM) | 0.1 (≈ 0.313 µM) | 107 | 3.13 (≈ 9.8 µM) | 0.2 (≈ 0.626 µM) | 0.1 (≈ 0.313 µM) | 91.7 | 0.39 (≈ 1.22 µM) | 1.56 (≈ 4.89 µM) | 3.13 (≈ 9.8 µM) | 0.78 (≈ 2.44 µM) | 3.13 (≈ 9.8 µM)
CC1COc2c(N3CCN(C)CC3)c(F)cc3c(=O)c(C(=O)O)cn1c23 (stereo unspecified) [OFLOXACIN] | 0.2 (≈ 0.553 µM) | 0.2 (≈ 0.553 µM) | 0.1 (≈ 0.277 µM) | 54.5 | 3.13 (≈ 8.66 µM) | 0.1 (≈ 0.277 µM) | 0.1 (≈ 0.277 µM) | 8.84 | 0.39 (≈ 1.08 µM) | 0.78 (≈ 2.16 µM) | 0.78 (≈ 2.16 µM) | 0.78 (≈ 2.16 µM) | 3.13 (≈ 8.66 µM)
